Screens: PubChem BioAssay, several laboratories
CHOP UPR activ = activators of apoptotic arm of unfolded protein response (CHOP) | hit rate 0.34% among 330,000 | activation, % at 10 µM | CHO-CHOP luciferase reporter, UPR activation, luminescence; percent of tunicamycin response over DMSO baseline;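 active = at 10 µM dose, activation of 40% or more, normalized to positive control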
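System: CHO CHOP reporter cells. Amount: 500 cells per well. Buffer or medium: F12 medium, 10% FBS. Compound dosing: one dose, 10 µM in 0.5% DMSO. Incubation: 6 h compound exposure at 37 °C after overnight seeding. Technique: Steady-Glo luciferase luminescence. Benchmarks: tunicamycin and DMSO controls.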
SKKanGAS inh = inhibitors of SKKanGAS S. pyogenes growth in kanamycin (SK-promoter or general growth effect) | hit rate 1.3% among 300,000 | BacTiter-Glo, 6 h | inhibition, % at 7.5 µM;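 active = mean replicate score, as percent of positive control median, at least 50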;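 also: strain carries kanamycin resistance gene driven by streptokinase promoter and grows in 40 µg/ml kanamycin; loss of luminescence reflects streptokinase promoter inhibition or plain growth inhibition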
XBP1 UPR activ = activators of adaptive arm of unfolded protein response (XBP1); activation, % at 20 µM; CHO-XBP1 luciferase reporter, IRE1-XBP1 UPR activation, luminescence; percent of tunicamycin response, DMSO as zero; hit rate 0.33% among 330,000; AID 463104;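 active = versus positive control, 20 µM dose yields 30% or more activation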
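Material: CHO cell line with stable XBP1 luciferase reporter; schedule: 16-18 h cell attachment at 37 °C, then 6 h compound exposure; signal: glow luminescence from Steady-Glo reagent; medium: serum-containing F12 medium, 10% FBS; benchmarks: tunicamycin 10 µg/mL and vehicle-only wells; read-out: percent activation relative to tunicamycin reference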
CSC inhib = blocks cancer stem cells; hit rate 1.1% among 300,000; cancer stem cell-like cells viability, luminescence; inhibition, % at 7.5 µM; AID 2717; in the data active = inhibition above about 75%; tested in HMLE shEcad cells
Beta apoptosis = beta cell apoptosis inhibition. INS-1E cytokine-induced death, ATP luminescence, 48 h; percent of positive-control rescue, neutral wells zero. protection from apoptosis, % (no concentration beside the values). hit rate 0.8% among 300,000. AID 435005;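 active = Every replicate reaches about 75%, or at least half do and their mean reaches it too, limit read from the data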;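 also: higher means more ATP so stronger rescue from cytokine killing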
Mdm2-MdmX inh = inhibitors of human Mdm2/MdmX interaction | O15151+Q00987 | SaOS-2 split-luciferase Mdm2/MdmX complementation, luminescence | inhibition, % at 8 µM | hit rate 3% among 330,000;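 active = inhibition of at least 50% at 8 µM in the primary screen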
Target sequence (O15151 whole entry, looked up): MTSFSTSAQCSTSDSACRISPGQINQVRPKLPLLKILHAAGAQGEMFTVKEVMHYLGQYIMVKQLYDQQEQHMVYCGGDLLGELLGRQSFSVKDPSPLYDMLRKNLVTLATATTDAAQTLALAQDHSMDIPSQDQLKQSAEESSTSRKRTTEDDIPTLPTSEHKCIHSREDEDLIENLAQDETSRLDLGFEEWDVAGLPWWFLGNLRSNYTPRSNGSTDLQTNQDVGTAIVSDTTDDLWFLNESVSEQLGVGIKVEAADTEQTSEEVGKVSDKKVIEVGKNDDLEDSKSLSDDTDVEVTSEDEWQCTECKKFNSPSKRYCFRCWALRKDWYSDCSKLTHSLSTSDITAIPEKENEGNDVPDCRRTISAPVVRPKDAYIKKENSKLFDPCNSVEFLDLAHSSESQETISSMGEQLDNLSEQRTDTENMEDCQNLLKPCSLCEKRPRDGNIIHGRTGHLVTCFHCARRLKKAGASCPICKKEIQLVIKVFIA
Target sequence (Q00987 whole entry, looked up): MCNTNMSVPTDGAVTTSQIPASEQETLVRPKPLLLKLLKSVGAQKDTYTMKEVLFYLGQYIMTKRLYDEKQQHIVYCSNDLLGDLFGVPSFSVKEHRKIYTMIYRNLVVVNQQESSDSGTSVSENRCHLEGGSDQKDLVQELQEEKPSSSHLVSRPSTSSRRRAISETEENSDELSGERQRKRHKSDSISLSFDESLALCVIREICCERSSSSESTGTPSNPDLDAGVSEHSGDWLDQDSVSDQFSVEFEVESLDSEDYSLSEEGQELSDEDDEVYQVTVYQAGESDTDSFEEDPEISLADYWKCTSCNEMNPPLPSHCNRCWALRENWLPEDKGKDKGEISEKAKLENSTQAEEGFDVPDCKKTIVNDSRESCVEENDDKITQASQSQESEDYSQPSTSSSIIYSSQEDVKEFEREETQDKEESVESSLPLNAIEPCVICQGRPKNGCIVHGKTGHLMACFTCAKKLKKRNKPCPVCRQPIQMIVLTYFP
Numbers stand for hits; - = inactive; . = no result given. Compounds with a hit are over-represented: about 4.8% of the library has one in this group of screens.

SMILES	CHOP UPR activ	SKKanGAS inh	XBP1 UPR activ	CSC inhib	Beta apoptosis	Mdm2-MdmX inh
CC1CCN(S(=O)(=O)CCNC(=O)c2ccc(F)cc2)CC1	-	-	-	.	-	-
CC(C)(C)n1nnnc1C(c1cccs1)N1CCN(c2ccccc2)CC1 (stereo not given)	-	-	-	-	.	-
C/C(=N\NC(=S)NCCc1ccccc1)c1ccc(Cl)cc1Cl	-	91	-	-	-	-
Oc1ccc(-c2c(-c3ccsc3)sc3ccccc23)cc1	-	108	-	-	-	-
S=C(Nc1ccc(Nc2ccccc2)cc1)NC1CCCCCC1	-	-	-	78	-	-
COc1cccc(OC)c1C(=O)NC(=S)NNC(=O)[C@H]1C[C@@H]1c1ccccc1	-	79	-	.	.	-
CCSc1ccc([C@@H]2[C@@H]3C(=O)N(CC)C(=O)[C@@H]3[C@]3(C(=O)OC)CCCN23)cc1	-	-	-	-	-	-
COc1ccc(N2CCN(C(=O)Cc3csc(NC(=O)Nc4ccccc4OC)n3)CC2)cc1	-	66	-	.	-	-
COc1ccc(Sc2ccc(NC(=O)c3ccccc3Cl)cc2C#N)cc1	-	52	-	-	.	-
Fc1cccc2sc(Nc3nc4cc5c(cc4s3)OCO5)nc12	-	53	-	-	-	-
O=C1CCC(/C=C/c2ccccc2)=NN1Cc1ccc(Cl)c(Cl)c1	-	53	-	-	-	-
Oc1ccc(Cl)cc1CNc1cccc2cccnc12	-	57	-	-	-	-
CCn1c2ccccc2c2cc(NC(=O)c3cc(OC)cc(OC)c3)ccc21	-	-	-	84	-	-
Cc1cc2oc(=O)cc(C)c2cc1NC(=O)CCC(=O)O	-	-	-	-	-	-
Cn1c2c(c3ccccc31)CCN1CCC[C@]21c1ccccc1	-	-	-	.	.	-
N#Cc1ccccc1Sc1ccccc1C(=O)Nc1ccc2ccccc2c1	-	-	-	-	-	-
CCN(CC)S(=O)(=O)c1cccc(C(=O)NCCc2ccccc2)c1	-	-	-	-	-	-
O=C(NNC(=O)c1ccccc1F)C1=NN(c2ccccc2)C(=O)CC1	-	-	-	-	-	-
COCCn1c(=O)[nH]c2cc(C(=O)N3CCN(c4cccc(C)c4C)CC3)ccc2c1=O	-	-	-	-	-	-
CCOc1cc(/C=C2\SC(=N)N(c3nccs3)C2=O)ccc1OCCN1CCOCC1	-	80.3	-	-	-	-
Cc1ccccc1C(=O)NC1CCN(CC(=O)N2CCCCC2C)CC1 (stereo not given)	-	-	-	-	-	-
COC(=O)Nc1nnc(CC(=O)Nc2ccccc2C)s1	-	-	-	-	-	-
Cn1c(O)c(/C=N/NC(=O)c2cc3ccccc3cc2O)c2ccccc21	-	104	-	.	-	-
O=c1c2c(n3nnnc3n1Cc1ccccc1)-c1ccccc1CC21CCCC1	-	65	-	-	-	-
O=C(NC12CC3CC(CC(C3)C1)C2)c1ccc(Br)o1	-	-	-	-	-	-
SMILES	CHOP UPR activ	SKKanGAS inh	XBP1 UPR activ	CSC inhib	Beta apoptosis	Mdm2-MdmX inh
CNC(=O)C1CCN(S(=O)(=O)c2c(C)noc2/C=C/c2ccc(OC)cc2)CC1	-	-	-	-	-	-
COc1cc(-c2nc(-c3ccc(NC(=O)c4ccc(Br)o4)cc3)no2)cc(OC)c1OC	-	-	-	77	-	-
COc1ccc([C@@H]2CC=C(C(=O)O)[C@H](c3ccccc3F)N2S(=O)(=O)c2ccc(C)cc2)cc1OC	-	.	-	-	-	-
COc1cccc(C(=O)N2c3cc(C)ccc3OCC2C(C)(C)C)c1 (stereo not given)	-	-	-	-	-	-
Brc1ccc(C2C3=C(Nc4ncnn42)c2ccccc2OC3c2ccncc2)cc1 (stereo not given)	-	88	-	-	-	-
CN(C(=O)CCCN1C(=O)c2ccccc2C1=O)C1CCCCC1	-	.	-	.	-	-
COC(=O)c1cc(S(=O)(=O)n2nc(C)c(Br)c2C)c(Cl)cc1Cl	-	72	-	-	-	-
Cc1occc1C(=O)N/N=C/c1ccc2c(c1)OCO2	-	-	-	-	76	-
C=CCC[C@H](Cc1ccc(F)cc1)C(=O)OC[C@@H](Cc1c[nH]c2ccccc12)NC(=O)[C@@H](CC=C)CC(=O)N[C@@H](CO)Cc1ccccc1	-	.	-	-	-	-
